Measurements taken from ChEMBL document CHEMBL2390931, “Synthesis and antifungal activity of some s-mercaptotriazolobenzothiazolyl amino acid derivatives” (2013).
≈ marks a conversion by molar mass, not a printed value. Calls of active or inactive are those of the source. The rule behind the calls is not given here.

Key:
Assay type in all cases: functional
Aspergillus flavus [1] = assay: Antifungal activity against Aspergillus flavus up to 24 hrs
How it was run: (§1)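 MFC in tubes of standardized spore suspension (10⁴ CFU/mL) of clinical isolates, each dosed with compound at increasing concentrations starting from the MIC. Controls: solvent at its highest level, and fluconazole. CFU counted and viability checked at intervals over 0–24 h. MFC is the lowest concentration killing about 99% of viable CFU.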

Candida albicans [2] = assay: Antifungal activity against Candida albicans up to 24 hrs; how it was run: as §1
Candida albicans [3] = assay: Antifungal activity against Candida albicans at 300 ppm; settings: for zone of inhibition at 300 ppm: read-out: DIZ
How it was run: (§2)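 Agar well diffusion against clinical isolates (A. flavus mold; C. albicans yeast); standardized spore suspension 10⁴ CFU/mL. Compounds dissolved in DMSO as a parent stock, diluted to test levels (100, 300, 500, 1000 ppm).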

Aspergillus flavus [4] = assay: Antifungal activity against Aspergillus flavus at 500 ppm; settings: for zone of inhibition at 500 ppm: read-out: DIZ; how it was run: as §2
Candida albicans [5] = assay: Antifungal activity against Candida albicans at 100 ppm; settings: for zone of inhibition at 100 ppm: read-out: DIZ; how it was run: as §2
Aspergillus flavus [6] = assay: Antifungal activity against Aspergillus flavus at 300 ppm; how it was run: as §2
Aspergillus flavus [7] = assay: Antifungal activity against Aspergillus flavus by agar diffusion technique
How it was run: (§3)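 Clinical isolates (A. flavus mold; C. albicans yeast), spore suspension standardized at 10⁴ CFU/mL. DMSO stocks diluted to a concentration series. Approximate MIC by agar diffusion (well technique), taken as the concentration giving minimal inhibition around the well.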

Aspergillus flavus [8] = assay: Antifungal activity against Aspergillus flavus at 100 ppm
How it was run: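 Clinical isolate of A. flavus (mold) tested by agar diffusion, well technique, using a standardized spore suspension of 10⁴ CFU/mL. Compounds were dissolved in dimethylsulphoxide and diluted from a parent stock.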

Candida albicans [9] = assay: Antifungal activity against Candida albicans at 500 ppm; settings: for zone of inhibition at 500 ppm: read-out: DIZ; how it was run: as §2
Candida albicans [10] = assay: Antifungal activity against Candida albicans at 1000 ppm; settings: read-out: DIZ; how it was run: as §2
Candida albicans [11] = assay: Antifungal activity against Candida albicans by agar diffusion technique; how it was run: as §3
Aspergillus flavus [12] = assay: Antifungal activity against Aspergillus flavus at 1000 ppm; settings: for zone of inhibition at 1000 ppm: read-out: DIZ; how it was run: as §2

Structure (SMILES) | MFC (Aspergillus flavus [1]) | MFC (Candida albicans [2]) | diameter of the inhibition zone (DIZ) (Candida albicans [3]) | diameter of the inhibition zone (DIZ) (Aspergillus flavus [4]) | diameter of the inhibition zone (DIZ) (Candida albicans [5]) | diameter of the inhibition zone (DIZ) (Aspergillus flavus [6]) | MIC (Aspergillus flavus [7]) | diameter of the inhibition zone (DIZ) (Aspergillus flavus [8]) | zone of inhibition at 500 ppm (Candida albicans [9]) | zone of inhibition at 1000 ppm (Candida albicans [10]) | MIC (Candida albicans [11]) | zone of inhibition at 1000 ppm (Aspergillus flavus [12]) | zone of inhibition at 300 ppm (Candida albicans [3]) | zone of inhibition at 500 ppm (Aspergillus flavus [4]) | zone of inhibition at 100 ppm (Candida albicans [5]) | zone of inhibition at 300 ppm (Aspergillus flavus [6]; read-out: DIZ) | diameter of the inhibition zone (DIZ) (Candida albicans [9]) | diameter of the inhibition zone (DIZ) (Aspergillus flavus [12])
COC(=O)[C@H](CCSC)NC(=O)CCn1nc2sc3ccccc3n2c1=S | inactive | inactive | inactive | inactive | inactive | inactive | 1000 µg/mL (≈ 2360 µM) | inactive | < 10 mm | 10 mm | 500 µg/mL (≈ 1180 µM) | < 10 mm |  |  |  |  |  | 
O=C(CCn1nc2sc3ccccc3n2c1=S)N(C(=O)NC1CCCCC1)C1CCCCC1 | inactive | 500 µg/mL (≈ 1030 µM) |  |  |  |  | 300 µg/mL (≈ 618 µM) | inactive | > 16 mm | > 16 mm | 100 µg/mL (≈ 206 µM) | > 16 mm | 10 mm | 10 mm | < 10 mm | < 10 mm |  | 
Sc1nc2ccccc2s1 [2-MERCAPTOBENZOTHIAZOLE] | inactive | 500 µg/mL (≈ 2990 µM) |  |  |  | inactive | 500 µg/mL (≈ 2990 µM) | inactive | 10 mm | > 16 mm | 100 µg/mL (≈ 598 µM) | 10 mm | < 10 mm | < 10 mm | < 10 mm |  |  | 
O=C(O)CCn1nc2sc3ccccc3n2c1=S | inactive | inactive |  |  | inactive | inactive | 500 µg/mL (≈ 1790 µM) | inactive | 10 mm | > 16 mm | 300 µg/mL (≈ 1070 µM) | 10 mm | < 10 mm | < 10 mm |  |  |  | 
COC(=O)CCn1nc2sc3ccccc3n2c1=S | inactive | inactive |  | inactive | inactive | inactive | 1000 µg/mL (≈ 3410 µM) | inactive | < 10 mm | > 16 mm | 300 µg/mL (≈ 1020 µM) | < 10 mm | < 10 mm |  |  |  |  | 
O=C(O)CSc1nnc2sc3ccccc3n12 | 500 µg/mL (≈ 1880 µM) | inactive |  | inactive | inactive | inactive | 1000 µg/mL (≈ 3770 µM) | inactive | < 10 mm | 10 mm | 300 µg/mL (≈ 1130 µM) | < 10 mm | < 10 mm |  |  |  |  | 
COC(=O)[C@H](CCSC)NC(=O)CCSc1nnc2sc3ccccc3n12 | inactive | inactive | inactive | inactive | inactive | inactive | 1000 µg/mL (≈ 2360 µM) | inactive | < 10 mm | 10 mm | 500 µg/mL (≈ 1180 µM) | < 10 mm |  |  |  |  |  | 
NNC(=O)CCn1nc2sc3ccccc3n2c1=S | inactive | inactive | inactive | inactive | inactive | inactive | inactive | inactive |  | < 10 mm | 1000 µg/mL (≈ 3410 µM) |  |  |  |  |  | inactive | inactive
COC(=O)C(NC(=O)CSc1nnc2sc3ccccc3n12)C(C)O (racemic) | inactive | inactive | inactive | inactive | inactive | inactive | 1000 µg/mL (≈ 2630 µM) | inactive | < 10 mm | 10 mm | 500 µg/mL (≈ 1310 µM) | 10 mm |  |  |  |  |  | 
O=C(CCSc1nnc2sc3ccccc3n12)N(C(=O)NC1CCCCC1)C1CCCCC1 | inactive | inactive |  | inactive | inactive | inactive | 1000 µg/mL (≈ 2060 µM) | inactive | 10 mm | > 16 mm | 300 µg/mL (≈ 618 µM) | < 10 mm | < 10 mm |  |  |  |  | 
